An excerpt weighted towards active compounds, which were near 3.2% of everything screened.
DAGLB inhibitor: blocks human DAGLB lipase activity | Q8NCG7 | HEK293T DAGLB membrane lysate, EnzChek fluorogenic substrate | inhibition, % at 5.17 µM | 0.059% of 340,000 active; in the data active means inhibition above about 34%
Target sequence (Q8NCG7 whole entry, looked up): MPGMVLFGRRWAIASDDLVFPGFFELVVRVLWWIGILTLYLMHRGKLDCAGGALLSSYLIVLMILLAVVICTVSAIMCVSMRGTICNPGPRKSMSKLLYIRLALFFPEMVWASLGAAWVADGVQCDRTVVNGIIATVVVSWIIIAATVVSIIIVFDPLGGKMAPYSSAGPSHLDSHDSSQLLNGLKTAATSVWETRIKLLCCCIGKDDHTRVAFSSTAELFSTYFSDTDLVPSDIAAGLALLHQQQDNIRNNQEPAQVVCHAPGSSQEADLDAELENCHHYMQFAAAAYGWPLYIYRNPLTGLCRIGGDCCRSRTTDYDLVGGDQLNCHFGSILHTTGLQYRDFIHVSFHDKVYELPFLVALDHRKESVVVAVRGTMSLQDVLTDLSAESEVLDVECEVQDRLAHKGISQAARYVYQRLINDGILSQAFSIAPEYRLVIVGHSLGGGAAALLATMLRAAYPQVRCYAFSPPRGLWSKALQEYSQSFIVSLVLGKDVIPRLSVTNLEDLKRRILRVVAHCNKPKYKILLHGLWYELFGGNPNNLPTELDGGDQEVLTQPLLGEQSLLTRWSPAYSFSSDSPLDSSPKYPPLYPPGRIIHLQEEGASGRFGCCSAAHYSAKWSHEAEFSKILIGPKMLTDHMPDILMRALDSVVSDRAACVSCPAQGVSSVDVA
HTRA1 inhibitor: inhibitors of human serine peptidase HTRA1 | Q92743 | recombinant HTRA1, FP-rhodamine activity-based probe, fluorescence polarization | inhibition, % at 5.96 µM | 0.5% of 340,000 active | AID 504803; in the data active means inhibition above about 36%
mABHD4 FP: inhibitors of mouse ABHD4 | inhibition, % at 8.92 µM | Q8VD66 | AID 720543 | 0.54% of 370,000 active | purified mABHD4, FP-Rh probe fluorescence polarization;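 active means inhibition exceeding the mean over every tested compound plus 3 SD, cut at about 30% in these data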
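Test system: mABHD4 protein | Buffer or medium: HEPES pH 7.0 buffer, 150 mM NaCl, 0.01% Pluronic F-127 | Probe or stimulus: FP-Rh fluorescent activity-based probe, added after compound pre-incubation | Timing: Pre-incubation 45 min, probe exposure 60 min, at 25 °C | Technique: Fluorescence polarization, excitation 525 nm, emission 598 nm, BODIPY TMR filters | Repeats: Single well per compound (singlicate)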
LEDGF integ inh: blocks HIV-1 LEDGF/p75-dependent DNA integration. TR-FRET IN-LEDGF/p75 DNA integration, Eu/Cy5. AID 743269. inhibition, % at 3.7 µM. 0.64% of 370,000 active;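 active means inhibition above the screen-wide mean plus 3 SD, cut at about 13% in these data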;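 further: signal is the Cy5 over europium emission ratio at 671 and 618 nm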
PRMT1 FP inh: PRMT1 (human) inhibition, primary screen | Q99873 | recombinant PRMT1, activity-based probe fluorescence polarization | inhibition, % at 2.79 µM | 1.3% of 370,000 active | AID 652257;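 active means inhibition above about 21% made by adding two undisclosed values, limit read from the data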
rCAG binder: binds r(CAG) RNA repeats. 1.3% of 370,000 active. r(CAG) RNA repeat, TO-PRO-1 dye displacement fluorescence. AID 651821. inhibition, % at 3 µM;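 active means inhibition above the plate cutoff, the mean of all test compounds on that plate plus 3 SD, cut at about 35% in these data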;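 further: higher means more dye released from RNA so lower well fluorescence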
PRMT1 confirm: confirmation of human PRMT1 inhibitors | shares compounds with PRMT1 FP inh | recombinant His-PRMT1, activity-based probe fluorescence polarization | inhibition, % at 2.79 µM | 42% of 3,300 active | AID 687036;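 active means mean inhibition across replicates above the hit cutoff derived for the earlier primary screen, cut at about 22% in these data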
Hits are given with their value.

Cc1ccc(C(C)(C)NC(=O)C2CCC(=O)N(C3CCCCCC3)C2)cc1 (configuration not stated) was read as DAGLB inhibitor inactive, HTRA1 inhibitor inactive, mABHD4 FP inactive, LEDGF integ inh inactive, PRMT1 FP inh inactive and rCAG binder inactive.
`COc1ccc(C(=O)NN2C(=O)C3C4C=CC(O4)C3C2=O)cc1` (configuration not stated) gave DAGLB inhibitor inactive, HTRA1 inhibitor inactive, mABHD4 FP inactive, LEDGF integ inh inactive, PRMT1 FP inh 48.6, rCAG binder inactive and PRMT1 confirm inactive.
For CCCOC(=O)C1=C(C)N(C)C(=O)NC1c1cc2c(cc1[N+](=O)[O-])OCO2 (configuration not stated) the results were DAGLB inhibitor inactive, HTRA1 inhibitor inactive, mABHD4 FP inactive, LEDGF integ inh inactive, PRMT1 FP inh 27, rCAG binder inactive and PRMT1 confirm 22.
`COc1cccc(NC(=O)Cc2ccccc2)c1` gave DAGLB inhibitor inactive, HTRA1 inhibitor inactive, mABHD4 FP inactive, LEDGF integ inh inactive, PRMT1 FP inh inactive and rCAG binder inactive.
`COC(=O)c1ccccc1NC(=O)N1CSC[C@H]1C(=O)OC` gave DAGLB inhibitor inactive, HTRA1 inhibitor inactive, mABHD4 FP inactive, LEDGF integ inh inactive, PRMT1 FP inh 30.3, rCAG binder inactive and PRMT1 confirm 47.6.
O=C(N/N=C/c1ccc(-c2ccccc2C(=O)O)o1)c1cccs1 was read as DAGLB inhibitor inactive, HTRA1 inhibitor inactive, mABHD4 FP inactive, LEDGF integ inh inactive, PRMT1 FP inh inactive and rCAG binder inactive.
For CCOc1ccc(C2NC(=O)c3ccccc3O2)cc1 (configuration not stated) the results were DAGLB inhibitor inactive, HTRA1 inhibitor inactive, mABHD4 FP inactive, LEDGF integ inh inactive, PRMT1 FP inh inactive and rCAG binder inactive.
Screening Cc1c(C(=O)NCCN2CCOCC2)oc2ccccc12 returned DAGLB inhibitor inactive, HTRA1 inhibitor inactive, mABHD4 FP inactive, LEDGF integ inh inactive, PRMT1 FP inh inactive and rCAG binder inactive.
O=C1NC(=Nc2ccc(Cl)cc2)/C(=C/c2ccco2)S1 was read as DAGLB inhibitor inactive, HTRA1 inhibitor inactive, mABHD4 FP inactive, LEDGF integ inh inactive, PRMT1 FP inh inactive and rCAG binder inactive.
`CCOC(=O)c1c(-c2ccco2)csc1N` gave DAGLB inhibitor inactive, HTRA1 inhibitor inactive, mABHD4 FP inactive, LEDGF integ inh inactive, PRMT1 FP inh 25.0, rCAG binder inactive and PRMT1 confirm inactive.
Screening CN1CCN(C(=S)c2ccc(Br)cc2)CC1 returned DAGLB inhibitor inactive, HTRA1 inhibitor inactive, mABHD4 FP inactive, LEDGF integ inh inactive, PRMT1 FP inh 41, rCAG binder inactive and PRMT1 confirm 44.
CC(=O)c1cc(NC(=O)c2ccc(C)cc2)c(=O)oc1C was read as DAGLB inhibitor inactive, HTRA1 inhibitor inactive, mABHD4 FP inactive, LEDGF integ inh inactive, PRMT1 FP inh 32.9, rCAG binder inactive and PRMT1 confirm inactive.
Screening NC(=O)/C(=C/c1ccco1)C(N)=S returned DAGLB inhibitor inactive, HTRA1 inhibitor inactive, mABHD4 FP inactive, LEDGF integ inh inactive, PRMT1 FP inh 53, rCAG binder inactive and PRMT1 confirm 22.
`CC/C(=C/c1sc2ccc(C)cc2[n+]1CCO)SC` gave DAGLB inhibitor inactive, HTRA1 inhibitor inactive, mABHD4 FP inactive, LEDGF integ inh inactive, PRMT1 FP inh 52.1, rCAG binder inactive and PRMT1 confirm inactive.
For CC(=O)Nc1ccc(C2=NNC(=NCC3CCCO3)SC2)cc1 (configuration not stated) the results were DAGLB inhibitor inactive, HTRA1 inhibitor inactive, mABHD4 FP inactive, LEDGF integ inh inactive, PRMT1 FP inh 40.9, rCAG binder inactive and PRMT1 confirm 33.2.
`CCOc1ccc2nc(SCC(=O)N(CC(C)C)c3c(N)n(Cc4ccccc4)c(=O)[nH]c3=O)[nH]c2c1` gave DAGLB inhibitor inactive, HTRA1 inhibitor inactive, mABHD4 FP inactive, LEDGF integ inh inactive, PRMT1 FP inh inactive and rCAG binder inactive.
CCOC(=O)CSc1nnc(NCC(=O)OC(C)C)c(=O)[nH]1 was read as DAGLB inhibitor inactive, HTRA1 inhibitor inactive, mABHD4 FP inactive, LEDGF integ inh inactive, PRMT1 FP inh 54.0, rCAG binder inactive and PRMT1 confirm 67.0.
For Cc1ccc(Cn2cccc(NC(=O)CCC3CCCC3)c2=O)cc1 the results were DAGLB inhibitor inactive, HTRA1 inhibitor inactive, mABHD4 FP inactive, LEDGF integ inh inactive, PRMT1 FP inh inactive and rCAG binder inactive.
Screening O=S(=O)(Nc1cccc2ccccc12)c1cccs1 returned DAGLB inhibitor inactive, HTRA1 inhibitor inactive, mABHD4 FP inactive, LEDGF integ inh inactive, PRMT1 FP inh inactive and rCAG binder inactive.
For O=C(NC1CCCCCC1)c1ccc[nH]c1=S the results were DAGLB inhibitor inactive, HTRA1 inhibitor inactive, mABHD4 FP inactive, LEDGF integ inh inactive, PRMT1 FP inh 48.8, rCAG binder inactive and PRMT1 confirm inactive.
C=CCn1c(SC(F)F)nc2scc(-c3ccco3)c2c1=O was read as DAGLB inhibitor inactive, HTRA1 inhibitor inactive, mABHD4 FP inactive, LEDGF integ inh inactive, PRMT1 FP inh 63.7, rCAG binder inactive and PRMT1 confirm inactive.
`FC(F)Sc1ccc(Nc2ncnc3nc[nH]c23)cc1` gave DAGLB inhibitor inactive, HTRA1 inhibitor inactive, mABHD4 FP inactive, LEDGF integ inh inactive, PRMT1 FP inh 34.8, rCAG binder inactive and PRMT1 confirm inactive.
`CC/C(=C/c1sc2ccc(C)cc2[n+]1CCCS(=O)(=O)[O-])SC` gave mABHD4 FP inactive, LEDGF integ inh inactive, PRMT1 FP inh 38.6, rCAG binder inactive and PRMT1 confirm 22.9.
For Cc1nn(-c2ccc(F)cc2)c2nc(N)c(C#N)c(-c3cccs3)c12 the results were DAGLB inhibitor inactive, HTRA1 inhibitor inactive, mABHD4 FP inactive, LEDGF integ inh inactive, PRMT1 FP inh inactive and rCAG binder inactive.
CCC(C)N(C(=O)CSc1nc2ccc(OC)cc2[nH]1)C1CCS(=O)(=O)C1 (configuration not stated) was read as DAGLB inhibitor inactive, HTRA1 inhibitor inactive, mABHD4 FP inactive, LEDGF integ inh inactive, PRMT1 FP inh inactive and rCAG binder inactive.
For O=C1/C(=C\c2cccnc2)Sc2ccccc21 the results were DAGLB inhibitor inactive, HTRA1 inhibitor inactive, mABHD4 FP inactive, LEDGF integ inh inactive, PRMT1 FP inh 31, rCAG binder inactive and PRMT1 confirm inactive.
O=C(CNC(=O)c1ccccc1)Sc1ccccc1 was read as DAGLB inhibitor inactive, HTRA1 inhibitor inactive, mABHD4 FP inactive, LEDGF integ inh inactive, PRMT1 FP inh 49.2, rCAG binder inactive and PRMT1 confirm 75.9.
CC(=O)c1cc2c(cc1N/C(=N/S(=O)(=O)c1ccc(Br)cc1)c1ccccc1)OCO2 was read as DAGLB inhibitor inactive, HTRA1 inhibitor inactive, mABHD4 FP inactive, LEDGF integ inh inactive, PRMT1 FP inh inactive and rCAG binder inactive.
For CCOC(=O)c1c(Nc2ccc(Cl)cc2)sc(/C=C2\C=Nc3ccccc32)c1O the results were DAGLB inhibitor inactive, HTRA1 inhibitor inactive, mABHD4 FP inactive, LEDGF integ inh inactive, PRMT1 FP inh inactive and rCAG binder inactive.

Assay outcomes from PubChem.
